Source: PubChem (The Scripps Research Institute Molecular Screening Center)
This is a sample that favours compounds with a hit; in the whole collection about 2.4% have one here.
VIM-2 inh: inhibitors of Pseudomonas aeruginosa VIM-2 metallo-beta-lactamase; purified VIM-2, nitrocefin hydrolysis, epi-absorbance fluorescence; inhibition, % at 5.6 µM; hit rate 0.89% among 290,000; AID 1527;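 active means inhibition above the mean of all tested compounds plus 3 SD, cutoff set per screening run, cut at about 7.5% in these data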;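 further: red hydrolysis product quenches plate fluorescence so inhibitors raise well fluorescence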
IMP-1 inh: blocks Pseudomonas aeruginosa IMP-1 metallo-beta-lactamase; inhibition, % at 5.6 µM; purified IMP-1, nitrocefin hydrolysis, epi-absorbance fluorescence; hit rate 0.45% among 290,000; AID 1556;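 active means inhibition above the mean plus 3 SD of all compounds in the same screening run, cut at about 4.5% in these data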
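Material – recombinant IMP-1 enzyme, purified · Amount – IMP-1 0.2 nM before substrate addition · Medium – HEPES buffer pH 7.1 with ZnSO4 and Brij 35 · Timing – 25 °C, 15 min preincubation, 25 min reaction · Measured by – plate fluorescence quenching by hydrolysis product, ex 480/em 530 nm · Read-out – percent enzyme inhibition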
HGIII-sPLA2 inh: Inhibits HGIII-sPLA2 liposome hydrolysis, primary screen | inhibition, % at 12.2 µM | hit rate 0.56% among 370,000 | QFRET BODIPY PC-A2 liposome hydrolysis, fluorescence | AID 743126;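 active means inhibition above mean plus 3 SD of compounds lying within the high and low control bounds, cut at about 19% in these data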
Target sequence (Q9NZ20 whole entry, looked up): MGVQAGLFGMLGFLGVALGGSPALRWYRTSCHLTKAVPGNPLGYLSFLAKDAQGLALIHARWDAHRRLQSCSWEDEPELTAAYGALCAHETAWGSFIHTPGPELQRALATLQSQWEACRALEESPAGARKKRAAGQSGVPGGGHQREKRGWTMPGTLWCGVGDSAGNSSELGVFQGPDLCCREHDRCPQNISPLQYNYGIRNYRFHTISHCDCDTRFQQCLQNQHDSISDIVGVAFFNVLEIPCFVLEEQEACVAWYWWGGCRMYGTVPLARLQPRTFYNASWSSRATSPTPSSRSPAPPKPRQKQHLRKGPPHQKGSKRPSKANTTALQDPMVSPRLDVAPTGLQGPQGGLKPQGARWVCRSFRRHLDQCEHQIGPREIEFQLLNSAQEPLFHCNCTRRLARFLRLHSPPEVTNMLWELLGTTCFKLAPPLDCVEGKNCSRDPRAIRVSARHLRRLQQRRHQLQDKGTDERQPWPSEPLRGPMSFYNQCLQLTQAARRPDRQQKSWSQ
M18AAP inhibitor: PfM18AAP enzyme inhibition | recombinant PfM18AAP, H-Glu-NHMec fluorogenic cleavage | inhibition, % at 7.35 µM | hit rate 1.2% among 290,000 | AID 1822;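 active means inhibition above the campaign mean inhibition over all tested compounds plus 3 SD, cut at about 28% in these data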
sPLA2 confirm: human GIII-sPLA2 inhibition, confirmation. shares compounds with HGIII-sPLA2 inh. recombinant hGIII-sPLA2, BODIPY PC-A2 QFRET fluorescence. inhibition, % at 12.2 µM. hit rate 34% among 2,000;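 active means mean inhibition across triplicates above the hit cutoff set in the earlier primary screen, cut at about 19% in these data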
535nm interf: optically interferes with 535nm fluorescence in sPLA2 counter-screen; shares compounds with HGIII-sPLA2 inh; BODIPY FL product fluorescence interference, QFRET; inhibition, % at 12.2 µM; hit rate 8.5% among 2,000; AID 743282;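 active means average inhibition above the solvent-only control mean plus 3 SD, cut at about 6% in these data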
Numbers stand for hits; . = inactive; / = no result given.

SMILES	VIM-2 inh	IMP-1 inh	HGIII-sPLA2 inh	M18AAP inhibitor	sPLA2 confirm	535nm interf
CC(C)(C)Nc1nc(Cl)nc(NC(C)(C)C)n1	.	.	22.6	.	.	.
CCN(CC)S(=O)(=O)c1ccc(C)c(NC(=S)NNC(=O)C2CC2)c1	.	.	20	.	23	.
COc1ccc(NC(=O)N2CCCCC2c2cccnc2)cc1 (centres undefined)	.	.	22.5	.	.	.
C=CCn1c(-c2cccc(OC)c2)n[nH]c1=S	.	.	.	.	/	/
Cc1cccn2c(=O)c3cc(C(=O)NCC4CCCO4)c(=N)n(CC4CCCO4)c3nc12 (centres undefined)	.	.	.	.	/	/
O=C(Nc1nc2ccccc2[nH]1)c1ccc(F)c(S(=O)(=O)N2CCOCC2)c1	.	.	21.2	.	.	.
COc1ccc(NC(=S)NC2CC3CCC2C3)c(OC)c1 (centres undefined)	.	.	21	.	20	.
O=C1NC(=O)/C(=C/c2ccc(N3CCOCC3)o2)N1	.	.	.	.	/	/
CN(C)CC(C)(C)CN=Cc1c(O)[nH]c2ccccc12	.	.	19	.	.	.
O=C(NN=Cc1ccc(-c2ccccc2)cc1)c1cc(-c2ccc(Cl)cc2)n[nH]1	/	/	.	/	/	/
Cc1cccc2sc(=S)[nH]c12	/	/	24	/	20	.
CC(C)N=C1NN=C(c2cccs2)C(CC(=O)O)S1 (centres undefined)	.	.	20	.	.	.
COc1cccc(OC)c1C(=O)NCCc1ccccc1	/	/	21	/	.	.
Cn1c(=O)cc(SCC(=O)NCCCN2CCN(c3ccccc3F)CC2)c2ccccc21	.	.	.	.	/	/
Cc1ccccc1NC(=S)NN1CCN(C)CC1	.	.	.	.	/	/
Cc1c(C)c2ccc(OC(C)C(=O)NC3CC(C)(C)NC(C)(C)C3)cc2oc1=O (centres undefined)	.	.	.	.	/	/
Cc1csc(NC(=O)c2ccc(COc3cccc(F)c3)o2)n1	/	/	.	/	/	/
CC(=O)Nc1cccc(-c2nc3ccccc3n2C(C)C(=O)NC(C)(C)C)c1 (centres undefined)	/	/	.	/	/	/
CCOC(=O)C1(C)CCCN(C(=O)COc2ccccc2)C1 (centres undefined)	/	/	.	/	/	/
Cn1c(=O)c(Nc2ccc(O)cc2)c2c3c(cccc31)C(=O)c1ccccc1-2	.	.	.	.	/	/
CCOc1ccc(-n2c(COc3ccccc3)nnc2SCC(=O)Nc2ccc(OCc3ccccc3)cc2)cc1	/	/	.	/	/	/
COc1cccc(-c2n[nH]c(=S)n2Cc2ccco2)c1	9.1	.	23	.	25	.
CCCN(CCC)C(=O)C[n+]1cccc(/C=N/O)c1	.	.	20	.	.	.
Cc1ccc(S(=O)(=O)NNC(=O)Nc2ccccc2F)c(C)c1	.	.	.	.	/	/
S=C(Nc1ccccc1)Nc1nc2ccccc2n1CCOc1ccccc1	.	.	21.3	.	25.4	.
SMILES	VIM-2 inh	IMP-1 inh	HGIII-sPLA2 inh	M18AAP inhibitor	sPLA2 confirm	535nm interf
C=C(C)c1cccc(C(C)(C)NC(=O)Nc2ccccc2OCC)c1	.	.	21	.	.	.
Cc1ccc2cc(CCNC(=O)c3cccc([N+](=O)[O-])c3)c(=O)[nH]c2c1C	.	.	22	.	.	.
COC(=O)c1ccc(N2CCOCC2)c(NC(=O)c2cccnc2)c1	.	.	.	.	/	/
CCNC(=S)NNC(=O)c1c(Cl)c(C)nn1C	.	.	20.9	.	.	.
COc1cccc(/C=N/N=C(\N)c2nonc2N)c1O	.	.	20	.	.	.
O=C(OC[C@@H]1CCCN2CCCC[C@H]12)c1cc2ccccc2oc1=O	.	.	20	.	.	.
O=C(CC1SC(=O)N(c2ccccc2)C1=O)Nc1ccccc1 (centres undefined)	.	.	.	.	/	/
C[C@H](CO)N1C[C@H](C)[C@@H](CN(C)C(=O)Nc2ccnc(N3CCOCC3)c2)OCc2cn(nn2)CCCC1=O	/	/	.	/	/	/
COC(=O)[C@H](CC(C)C)N1Cc2nnn(Cc3ccccc3)c2-c2cc(F)ccc2S1(=O)=O	/	/	.	/	/	/
O=C(NC(c1ccc(F)cc1)c1ccc2ccccc2n1)C1CCN(CCOc2ccc(Cl)cc2)CC1 (centres undefined)	/	/	.	/	/	/
CCN(CC)CCNC(=S)Nc1ccc(Cl)cc1	.	.	21.2	.	.	.
NC(=S)N/N=C/c1cc([N+](=O)[O-])ccc1Cl	.	.	19.6	.	.	.
CN(C)C=NC1=NN(c2cccc(C(F)(F)F)c2)CC1	.	.	21	.	.	.
NC(c1csc(NC(=O)c2cccc(OC(F)(F)F)c2)n1)c1ccccc1Cl (centres undefined)	/	/	36.9	/	24.7	.
COC(=O)c1c(Sc2ccccc2)c2ccccc2n1C	.	.	20	.	.	.
CC(C)[C@H](NC(=O)CC1CCCC1)C(=O)N1CCC[C@H]1C(=O)NCCc1ccccc1Cl	/	/	.	/	/	/
CN1C(=O)C(=O)N(CC(=O)Nc2ccccc2OC(F)F)C1=O	/	/	.	/	/	/
Cc1ccc(S(=O)(=O)N(C)C)cc1NC(=S)NNC(=O)C1CC1	.	.	30	.	.	.
CCCNC(=O)c1ccc2c(=O)c(O)c(C)[nH]c2c1	/	/	.	/	/	/
CCOC(=O)c1sc(N/N=C/c2ccccc2)nc1C	.	.	.	.	/	/
COc1cccc(N=Nc2c(=O)[nH]n3c(C)cc(C)nc23)c1	.	.	22	.	.	.
CC1CN(C(=S)NC(=O)c2ccco2)CC(C)O1 (centres undefined)	.	.	22	.	.	.
Cc1nc2ccccn2c1C(=O)N=Nc1c(O)n(CCC(C)C)c2ccccc12	.	.	22	.	.	.
CC1CCN(c2nc3c(c(=O)n(C)c(=O)n3C)n2Cc2ccccc2)CC1	.	.	.	.	/	/
N#CC12C(=O)NC(=O)C1(C#N)C21CCCC1 (centres undefined)	/	/	22	/	.	.
SMILES	VIM-2 inh	IMP-1 inh	HGIII-sPLA2 inh	M18AAP inhibitor	sPLA2 confirm	535nm interf
COc1ccc2cc(CCNC(=O)c3cccc([N+](=O)[O-])c3)c(=O)[nH]c2c1	.	.	.	.	/	/
COc1ccc(O)c(/C=N/NC(=S)Nc2cccnc2)c1	.	.	20	.	27	.
COC(=O)C1CN(Cc2cn(CCOC(C)=O)nn2)CCS(=O)(=O)N1Cc1ccc(F)cc1 (centres undefined)	/	/	.	/	/	/
COc1ccc(C(=O)NCC(=O)N2CCCC(C(F)(F)F)C2)cc1OC (centres undefined)	/	/	.	/	/	/
C[C@@H](N)P(=O)(O)C[C@H](Cc1ccccc1)C(=O)O	/	/	.	/	/	/
CCn1c2ccccc2c2cc(NC(=O)c3cc4c(C)nn(-c5ccccc5)c4s3)ccc21	/	/	.	/	/	/
O=C(Nc1ccccc1)NN(C(=O)CCl)c1ccccc1	.	.	.	.	/	/
COc1ccc(-c2csc(NC(=S)NC(=O)c3ccco3)n2)cc1	.	.	.	.	/	/
COc1cccc(/C=N/n2c(-c3cc(C)[nH]n3)n[nH]c2=S)c1	.	.	19.4	.	22.5	.
